Assay results taken from ChEMBL document CHEMBL1130040, “Synthesis and structure-activity relationships of a new model of arylpiperazines. 2. Three-dimensional quantitative structure-activity relationships of hydantoin-phenylpiperazine derivatives with affinity for 5-HT1A and alpha 1 receptors. A comparison of CoMFA models” (J Med Chem, 1997).

How the values were obtained:
[1] = target: T1, Adrenergic receptor alpha-1 (Rattus norvegicus, UniProt P15823+P23944+P43140); assay: Tested in vitro for binding affinity by measuring its ability to inhibit [3H]prazosin binding at alpha-1 adrenergic receptor in rat cerebral cortex membranes.; type: cell membranes
T1 sequence (P15823 whole entry): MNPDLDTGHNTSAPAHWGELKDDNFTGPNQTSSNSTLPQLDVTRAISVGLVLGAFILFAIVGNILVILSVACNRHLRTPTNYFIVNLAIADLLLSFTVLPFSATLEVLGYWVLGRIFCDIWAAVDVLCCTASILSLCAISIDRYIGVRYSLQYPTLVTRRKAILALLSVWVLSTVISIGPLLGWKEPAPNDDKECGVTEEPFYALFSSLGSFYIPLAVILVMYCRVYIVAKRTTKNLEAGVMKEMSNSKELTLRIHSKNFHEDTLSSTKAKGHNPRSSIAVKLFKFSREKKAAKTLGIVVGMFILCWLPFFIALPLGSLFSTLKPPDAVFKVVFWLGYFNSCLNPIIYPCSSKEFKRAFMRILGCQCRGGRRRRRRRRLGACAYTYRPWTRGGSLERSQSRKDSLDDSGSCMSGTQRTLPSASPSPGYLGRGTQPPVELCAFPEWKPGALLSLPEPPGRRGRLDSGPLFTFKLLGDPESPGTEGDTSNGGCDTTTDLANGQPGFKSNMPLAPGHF
T1 sequence (P23944 whole entry): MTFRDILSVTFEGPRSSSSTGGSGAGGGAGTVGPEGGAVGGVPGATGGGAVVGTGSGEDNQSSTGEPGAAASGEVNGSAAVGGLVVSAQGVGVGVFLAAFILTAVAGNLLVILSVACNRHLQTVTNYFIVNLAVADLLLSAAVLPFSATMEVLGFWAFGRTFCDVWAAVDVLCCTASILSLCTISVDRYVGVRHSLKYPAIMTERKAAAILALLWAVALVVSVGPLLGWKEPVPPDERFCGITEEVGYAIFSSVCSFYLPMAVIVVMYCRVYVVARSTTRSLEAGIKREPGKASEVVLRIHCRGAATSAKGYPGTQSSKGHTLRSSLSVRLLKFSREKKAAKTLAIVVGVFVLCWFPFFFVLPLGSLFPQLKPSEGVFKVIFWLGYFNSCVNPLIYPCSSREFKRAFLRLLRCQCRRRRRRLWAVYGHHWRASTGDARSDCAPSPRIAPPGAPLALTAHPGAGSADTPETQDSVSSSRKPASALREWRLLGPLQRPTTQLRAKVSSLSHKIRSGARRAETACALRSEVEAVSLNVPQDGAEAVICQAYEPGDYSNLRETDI
T1 sequence (P43140 whole entry): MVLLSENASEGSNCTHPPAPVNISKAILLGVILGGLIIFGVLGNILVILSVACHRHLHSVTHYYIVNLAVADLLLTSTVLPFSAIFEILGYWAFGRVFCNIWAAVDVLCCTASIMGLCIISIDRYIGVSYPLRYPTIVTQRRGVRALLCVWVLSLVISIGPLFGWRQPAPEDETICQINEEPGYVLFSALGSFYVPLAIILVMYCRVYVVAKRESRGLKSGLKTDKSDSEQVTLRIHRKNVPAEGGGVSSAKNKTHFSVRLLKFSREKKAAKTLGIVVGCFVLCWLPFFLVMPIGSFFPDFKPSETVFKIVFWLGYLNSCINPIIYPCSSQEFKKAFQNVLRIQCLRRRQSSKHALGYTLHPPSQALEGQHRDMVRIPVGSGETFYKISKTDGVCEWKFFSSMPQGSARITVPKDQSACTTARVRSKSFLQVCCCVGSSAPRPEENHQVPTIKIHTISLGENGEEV
Procedure, shortened: (§1)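 Rat cerebral cortex homogenized in ice-cold 50 mM Tris-HCl/10 mM MgCl2 (pH 7.7), centrifuged at 30000g, washed twice. About 250 μg membrane protein incubated at 25 °C for 30 min with 0.2 nM [3H]prazosin plus several competitor concentrations. Compounds first screened at 10^-6 M; dose-response curves done where displacement reached ≥55%.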

[2] = target: T2, 5-hydroxytryptamine receptor 1A (Rattus norvegicus, UniProt P19327); assay: Tested in vitro for binding affinity by measuring its ability to inhibit [3H]8-OH-DPAT binding at 5-hydroxytryptamine 1A receptor in rat cerebral cortex membranes.; type: cell membranes
T2 sequence (P19327 whole entry): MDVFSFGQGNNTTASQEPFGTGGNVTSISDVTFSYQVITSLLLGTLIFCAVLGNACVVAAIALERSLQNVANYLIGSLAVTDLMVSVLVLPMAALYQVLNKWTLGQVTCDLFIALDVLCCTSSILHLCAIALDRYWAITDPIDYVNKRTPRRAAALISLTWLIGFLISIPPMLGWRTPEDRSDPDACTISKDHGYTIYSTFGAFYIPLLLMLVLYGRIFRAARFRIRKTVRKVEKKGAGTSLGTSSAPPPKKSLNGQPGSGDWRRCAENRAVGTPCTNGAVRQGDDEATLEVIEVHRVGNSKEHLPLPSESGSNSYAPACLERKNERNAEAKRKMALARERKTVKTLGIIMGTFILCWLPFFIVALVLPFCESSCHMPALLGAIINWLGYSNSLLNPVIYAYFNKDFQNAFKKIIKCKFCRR
Procedure, shortened: (§2)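 Rat cortex homogenized in ice-cold 50 mM Tris-HCl (pH 7.7), spun at 28000g, washed twice, preincubated 37 °C 10 min, resuspended in Tris/5 mM MgSO4/0.5 mM EDTA (pH 7.4). About 1 mg protein incubated 15 min at 37 °C with 0.6 nM [3H]-8-OH-DPAT and competitor, in buffer with 10 nM clonidine and 30 nM prazosin. Nonspecific binding: 10 μM 5-HT. Prescreen at 10^-6 M; curves run if displacement ≥55%.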

[3] = target: T2, 5-hydroxytryptamine receptor 1A; assay: In vitro binding affinity against 5-hydroxytryptamine 1A receptor of rat cerebral cortex using [3H]8-OH-DPAT as radioligand.; type: tissue-based; procedure, shortened: as §2
[4] = target: T1, Adrenergic receptor alpha-1; assay: In vitro binding affinity against alpha-1 adrenergic receptor of rat cerebral cortex using [3H]prazosin as radioligand.; type: tissue-based; procedure, shortened: as §1

SMILES	Ki [1] [µM]	Ki [2] [µM]	Ki [4] [µM]	other results
O=C1C2CCCCN2C(=O)N1CCN1CCN(c2ccccc2)CC1 (stereo not drawn)	–	1.35	–	–
COc1ccccc1N1CCN(CN2C(=O)C3CCCCN3C2=O)CC1 (stereo not drawn)	–	–	–	Ki [3]: 0.0311 µM
O=C1C2CCCCN2C(=O)N1CN1CCN(c2cccc(C(F)(F)F)c2)CC1 (stereo not drawn)	–	–	3.296	–
Nc1ccc(N2CCN(CCCCN3C(=O)C4CCCN4C3=O)CC2)cc1 (stereo not drawn)	–	> 10	–	–
O=C1C2CCCCN2C(=O)N1CCCN1CCN(c2ccc([N+](=O)[O-])cc2)CC1 (stereo not drawn)	6.652	30.6	–	–
O=C1C2CCCCN2C(=O)N1CN1CCN(c2ccccc2)CC1 (stereo not drawn)	–	–	2.075	–
O=C1C2CCCN2C(=O)N1CN1CCN(c2ccc(F)cc2)CC1 (stereo not drawn)	–	–	1.193	–
O=C1C2CCCN2C(=O)N1CCN1CCN(c2ccc(F)cc2)CC1 (stereo not drawn)	–	23.9	–	–
O=C1C2CCCN2C(=O)N1CN1CCN(c2ccccc2)CC1 (stereo not drawn)	–	–	2.588	–
O=C1C2CCCN2C(=O)N1CCN1CCN(c2cccc(C(F)(F)F)c2)CC1 (stereo not drawn)	3.935	–	–	–

The next lines start with results.

Ki [1] [µM]	Ki [2] [µM]	Ki [4] [µM]	SMILES	other results
> 10	0.102	–	CC(C)C(=O)Nc1cccc(N2CCN(CCCCN3C(=O)C4CCCN4C3=O)CC2)c1.Cl (stereo not drawn)	–
–	19.3	–	O=C1C2CCCCN2C(=O)N1CCN1CCN(c2ccc(F)cc2)CC1 (stereo not drawn)	–
–	–	260	O=C1C2CCCN2C(=O)N1CN1CCN(c2ccc([N+](=O)[O-])cc2)CC1 (stereo not drawn)	Ki [3]: 6.1 µM
–	7.55	–	O=C1C2CCCN2C(=O)N1CCN1CCN(c2ccccc2)CC1 (stereo not drawn)	–
199	93.6	–	O=C1C2CCCCN2C(=O)N1CCN1CCN(c2ccc([N+](=O)[O-])cc2)CC1 (stereo not drawn)	–
4.325	–	–	O=C1C2CCCCN2C(=O)N1CCN1CCN(c2cccc(C(F)(F)F)c2)CC1 (stereo not drawn)	–
–	–	3.296	O=C1C2CCCN2C(=O)N1CN1CCN(c2cccc(C(F)(F)F)c2)CC1 (stereo not drawn)	–
7.533	–	–	O=C1C2CCCN2C(=O)N1CCCN1CCN(c2ccc([N+](=O)[O-])cc2)CC1 (stereo not drawn)	–
260	501	–	O=C1C2CCCN2C(=O)N1CCN1CCN(c2ccc([N+](=O)[O-])cc2)CC1 (stereo not drawn)	–
–	1.18	–	O=C1C2CCCN2C(=O)N1CCCN1CCN(c2ccc(F)cc2)CC1 (stereo not drawn)	–
–	–	260	O=C1C2CCCCN2C(=O)N1CN1CCN(c2ccc([N+](=O)[O-])cc2)CC1 (stereo not drawn)	Ki [3]: 5.97 µM
–	23.9	–	O=C1C2CCCN2C(=O)N1CCCCN1CCN(c2ccc([N+](=O)[O-])cc2)CC1 (stereo not drawn)	–
